Measured values as given in PubChem BioAssay AID1296 (Columbia University Molecular Screening Center, 2008).
Screen size: about 130,000 compounds; about 1,000 (0.77%) were called active. Inconclusive results (about 1%) are left out.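 The calls were made as follows: active = activation at 2 µM above a set limit, confirmed on inspection of the cell images; inconclusive = above the set limit but not confirmed on image inspection; inactive = the rest.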 The sample as a whole holds a higher share of actives than the screen did.

Assay: insulin gene promoter stimulation in islet cells – imaging, TRM-6 cells (human fetal islet line), eGFP reporter, cell count, primary screen (AID 1296;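 as to activation: share of cells whose green reporter signal exceeds an intensity cutoff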;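 as to normalized cell count: cells counted after 48 h compound exposure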)
Conditions: at 2 µM; activation: stronger effect = higher value, plate-scaled: unstimulated 0, stimulated control 100; normalized cell count: measured here: cell count (toxicity)
Summary of the method: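 Test system: TRM-6 insulin promoter–eGFP reporter cells / Quantity: 1,000 cells per well / Reagent: tamoxifen inducer, 0.75 µM, in seeding medium / Compound dosing: 2 µM final, single concentration / Schedule: overnight tamoxifen, then two-day compound incubation at 37 °C / Measured by: automated fluorescence imaging of paraformaldehyde-fixed, Hoechst-counterstained cells, green channel / Read-out: percent activation from GFP-positive cell fraction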

Question: What does the source list for `C=CCN(c1ccc(C(=O)Nc2cc(C)cc(C)c2)cc1)S(C)(=O)=O`?
Answer: activation: 8.11% (inactive); normalized cell count: 119%

Question: For `O=C(NC1CC1)c1cccc(Br)c1`, which activation is on record?
Answer: -3.12% (inactive)

Question: And the normalized cell count?
Answer: 91.1%

Question: Which activation does the source give for `Cc1nc2scc(-c3cccs3)c2c(=O)n1N` here?
Answer: -9.8% (inactive)

Question: What about the normalized cell count of the same molecule?
Answer: 105%

Question: For `Cc1ccc(C(=O)CSc2nc3ccccc3c(=O)n2N)o1`, which activation is on record?
Answer: -5.26% (inactive)

Question: And the normalized cell count?
Answer: 137%

Question: For `CN(C)CCCCCN(C)Cc1cc2ccccc2o1`, which activation is on record?
Answer: 319% (active)

Question: What about the normalized cell count of the same molecule?
Answer: 86.1%

Question: Which activation does the source give for `CCN(CC)CC1(O)CCN(C(=O)c2ccc(Cl)c(Cl)c2)CC1` here?
Answer: 275% (active)

Question: What about the normalized cell count of the same molecule?
Answer: 33.3%

Question: Which activation does the source give for `CN(CC(=O)NC1CCCC1)S(=O)(=O)c1cnc[nH]1` here?
Answer: -7.14% (inactive)

Question: What about the normalized cell count of the same molecule?
Answer: 85%

Question: Which results are given for `N#C/C(=C\C1=C(N2CCOCC2)C(=C\c2ccccc2)/CC1)C(=O)Nc1ccccc1F`?
Answer: activation: 525% [fluoresces] (active); normalized cell count: 109%

Question: Which results are given for `O=C(CSc1nnc(-c2c[nH]c3ccccc23)o1)c1ccccc1`?
Answer: activation: 0% (inactive); normalized cell count: 133%

Question: Which activation does the source give for `Cc1cccc(CSc2nnc(Cn3c(=O)sc4ccccc43)n2C)c1` here?
Answer: -50% (inactive)

Question: And the normalized cell count?
Answer: 79.6%

Question: Which activation does the source give for `Cc1nc(CC(=O)NNS(=O)(=O)c2ccc(F)c(Cl)c2)cs1` here?
Answer: -7.69% (inactive)

Question: And the normalized cell count?
Answer: 104%

Question: Which activation does the source give for `CSc1ccccc1NC(=O)Cc1ccc(Br)cc1` here?
Answer: -3.85% (inactive)

Question: What about the normalized cell count of the same molecule?
Answer: 70.6%

Question: Which results are given for `COc1cc(OC)cc(-c2nc3ccccc3c(=O)n2NC(=O)c2cccnc2Cl)c1`?
Answer: activation: -5.56% (inactive); normalized cell count: 107%

Question: With `O=C(Nc1ccccc1)c1ccc2nsnc2c1` as the molecule, how does the activation read?
Answer: 193% (active)

Question: What about the normalized cell count of the same molecule?
Answer: 111%

Question: Which activation does the source give for `COC(=O)c1ccc(C(=O)OC)c(NC(=S)N2CCN(c3ccc(F)cc3)CC2)c1` here?
Answer: 403% (active)

Question: And the normalized cell count?
Answer: 89.4%

Question: Which activation does the source give for `Cc1cs/c(=N\N=C\c2ccc(O)cc2)n1Cc1ccco1` here?
Answer: -7.69% (inactive)

Question: And the normalized cell count?
Answer: 109%

Question: Which results are given for `O=C(CCc1[nH]c2ccccc2c1Sc1ccccc1)N(CCO)CCO`?
Answer: activation: -6.9% (inactive); normalized cell count: 121%

Question: Which activation does the source give for `COc1cc(NC(=S)NCCSc2ccc(C)cc2)cc(OC)c1` here?
Answer: -3.12% (inactive)

Question: And the normalized cell count?
Answer: 116%

Question: With `Cc1cc(C(=O)OCC(=O)Nc2nnc(C(C)C)s2)c2ccccc2n1` as the molecule, how does the activation read?
Answer: 0% (inactive)

Question: And the normalized cell count?
Answer: 93.8%

Question: Which activation does the source give for `CCOC(=O)N1CCN(C(=O)COc2ccc(Cl)cc2C)CC1` here?
Answer: 193% (inactive)

Question: What about the normalized cell count of the same molecule?
Answer: 63.4%

Question: For `COc1ccc(CC(=O)NCc2nnc(SCC(=O)Nc3ncc(C)s3)n2C)cc1`, which activation is on record?
Answer: -5.56% (inactive)

Question: And the normalized cell count?
Answer: 192%

Question: What does the source list for `CN=C1S/C(=C\c2ccc(Sc3ccc(Cl)cc3)o2)C(=O)N1C`?
Answer: activation: -2.7% (inactive); normalized cell count: 43.5%

Question: What does the source list for `CC(CNC(=O)c1ccc(N)cc1)NC(=O)c1ccc(N)cc1` (stereo not given)?
Answer: activation: 2.33% (inactive); normalized cell count: 108%

Question: With `COc1ccc(-n2nc3c(c2NC(=O)c2ccc(N4C(=O)CCC4=O)cc2)CSC3)cc1` as the molecule, how does the activation read?
Answer: -5.88% (inactive)

Question: And the normalized cell count?
Answer: 73.5%

Question: Which activation does the source give for `COCCNC(=S)c1ccc(OC)cc1` here?
Answer: 433% (active)

Question: What about the normalized cell count of the same molecule?
Answer: 62.5%

Question: Which activation does the source give for `Cc1ccc(C(C)(C)C)c(OCCCCN2CCCC2)c1` here?
Answer: -1.96% (inactive)

Question: What about the normalized cell count of the same molecule?
Answer: 97.2%

Question: For `CSCc1ccc(C(=O)Nc2cc(C)cc(C)c2)cc1`, which activation is on record?
Answer: -9.09% (inactive)

Question: And the normalized cell count?
Answer: 139%

Question: Which results are given for `COc1cc(/C=C/C(=O)OCC(=O)Nc2cccc(Oc3ccccc3)c2)ccc1O`?
Answer: activation: 3.57% (inactive); normalized cell count: 105%

Question: Which activation does the source give for `CCC1SC(CC)C(=O)N(CC(=O)NC2CCCCC2)C1=O` (stereo not given) here?
Answer: -8.33% (inactive)

Question: What about the normalized cell count of the same molecule?
Answer: 80.9%

Question: Which results are given for `OCCNCCOc1ccc(Cl)c(Cl)c1`?
Answer: activation: -3.85% (inactive); normalized cell count: 86.5%

Question: For `Cc1cc(C)c2c(n1)nn1c(N3CCN(c4cccc(Cl)c4)CC3)cc(C)nc21`, which activation is on record?
Answer: 141% (inactive)

Question: And the normalized cell count?
Answer: 99.8%

Question: Which activation does the source give for `COC(=O)c1ccc(NC(=O)CSc2nnc(CNc3ccc(OC)cc3)n2C)cc1` here?
Answer: 0% (inactive)

Question: What about the normalized cell count of the same molecule?
Answer: 125%

Question: For `CCN(CC)CCn1c(/N=C/c2cc(Br)ccc2O)nc2ccccc21`, which activation is on record?
Answer: 149% (inactive)

Question: What about the normalized cell count of the same molecule?
Answer: 133%

Question: What does the source list for `CCOc1ccc(S(=O)(=O)Nc2ccncc2)c(C)c1C`?
Answer: activation: -72.7% (inactive); normalized cell count: 133%

Question: With `Cc1nn(Cc2ccc(C(=O)N3N=C(C(F)F)CC3(O)C(F)F)cc2)c(C)c1[N+](=O)[O-]` (stereo not given) as the molecule, how does the activation read?
Answer: 4.44% (inactive)

Question: What about the normalized cell count of the same molecule?
Answer: 126%

Question: Which activation does the source give for `Cc1cccc(C(=O)Nc2ccc(CC(=O)O)cc2)c1` here?
Answer: 226% (inactive)

Question: What about the normalized cell count of the same molecule?
Answer: 56.2%

Question: With `O=C(CN1C(=O)CCC1=O)Nc1ccc(S(=O)(=O)N2CCOCC2)cc1` as the molecule, how does the activation read?
Answer: -10% (inactive)

Question: What about the normalized cell count of the same molecule?
Answer: 72.6%

Question: With `Cn1nccc1CNC(=O)c1ccnn1C` as the molecule, how does the activation read?
Answer: 7.69% (inactive)

Question: And the normalized cell count?
Answer: 127%

Question: Which activation does the source give for `CCOc1cc(/C=C2/C(=N)N3OC(C)=CC3=NC2=O)ccc1OC` here?
Answer: 6.67% (inactive)

Question: And the normalized cell count?
Answer: 55.1%

Question: With `O=Cc1cn(Cc2ccccc2)nc1-c1cccnc1` as the molecule, how does the activation read?
Answer: 2.44% (inactive)

Question: What about the normalized cell count of the same molecule?
Answer: 212%

Question: For `CCN1/C(=C/c2ccc3ccc(C)cc3[n+]2CC)Sc2ccccc21`, which activation is on record?
Answer: 567% (active)

Question: What about the normalized cell count of the same molecule?
Answer: 10.5%

Question: With `Cc1cccc(C)c1OC(=O)CSc1nnc(-c2ccccc2)o1` as the molecule, how does the activation read?
Answer: 487% (active)

Question: What about the normalized cell count of the same molecule?
Answer: 75.9%

Question: What does the source list for `O=C(COC(=O)c1cc(S(=O)(=O)N2CCCCC2)ccc1Cl)NCc1ccco1`?
Answer: activation: -5.56% (inactive); normalized cell count: 260%

Question: For `CC(C)(C)N1CC(c2nc3ccccc3n2Cc2ccc(F)cc2)CC1=O` (stereo not given), which activation is on record?
Answer: 80% (active)

Question: And the normalized cell count?
Answer: 127%

Question: For `Cc1nn(-c2ccccc2)c(C)c1/C=C/C(=O)OC(C)C(N)=O` (stereo not given), which activation is on record?
Answer: -68.8% (inactive)

Question: And the normalized cell count?
Answer: 181%
